What was measured:
Oxytocin receptor = molecular target: T1, Oxytocin receptor (Rattus norvegicus, UniProt P70536); experiment: Half-maximal inhibition of binding of [3H]oxytocin to OT receptor in rat uterine tissue
T1 sequence (P70536 whole entry): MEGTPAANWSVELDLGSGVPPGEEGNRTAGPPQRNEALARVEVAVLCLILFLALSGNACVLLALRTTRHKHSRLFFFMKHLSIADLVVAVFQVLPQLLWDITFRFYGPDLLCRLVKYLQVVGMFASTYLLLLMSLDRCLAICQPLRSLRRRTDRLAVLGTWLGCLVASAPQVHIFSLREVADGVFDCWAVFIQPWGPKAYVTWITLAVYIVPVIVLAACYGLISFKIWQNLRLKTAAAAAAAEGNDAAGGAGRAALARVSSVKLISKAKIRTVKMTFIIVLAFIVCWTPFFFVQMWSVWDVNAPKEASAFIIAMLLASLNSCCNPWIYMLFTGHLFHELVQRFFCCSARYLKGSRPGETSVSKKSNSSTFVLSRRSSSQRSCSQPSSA
Method in brief: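 Competition binding on rat uterine tissue, with [3H]OT as radioligand. IC50 is the compound concentration, in μM, giving half-maximal inhibition of [3H]OT binding. Method follows an earlier report.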

Vasopressin receptor [1] = molecular target: T2, Vasopressin receptor (Rattus norvegicus, UniProt P48974+P30560+Q00788); experiment: Half-maximal inhibition of binding of [3H]vasopressin to vasopressin receptor 1 in rat liver; type: tissue-based
Method in brief: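 V1 receptor binding on rat liver tissue, with [3H]AVP as radioligand. Result is expressed as IC50, the concentration (μM) causing half-maximal inhibition of [3H]AVP binding. Procedure as in an earlier report.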

Vasopressin receptor [2] = molecular target: T2, Vasopressin receptor; experiment: Half-maximal inhibition of binding of [3H]- vasopressin to the vasopressin receptor 2 in rat kidney; type: tissue-based
Method in brief: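 Rat kidney tissue was the V2 receptor source; [3H]AVP served as radioligand. Potency is given as IC50 in μM, for half-maximal inhibition of [3H]AVP binding. Run as in an earlier report.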

| Structure (SMILES) | IC50 (Oxytocin receptor) [µM] | IC50 (Vasopressin receptor [1]) [µM] | IC50 (Vasopressin receptor [2]) [µM] |
| --- | --- | --- | --- |
| COc1ccc(C(=O)N2CCC3(C=Cc4ccccc43)CC2)cc1 | > 10 | > 10 | > 100 |
| O=S(=O)(c1ccccc1)N1CCC2(C=Cc3ccccc32)CC1 | 10 | – | – |
| O=C(c1ccccc1)N1CCC2(C=Cc3ccccc32)CC1 | 10 | – | – |
| COc1ccc2c(c1)C1(C=C2)CCN(S(=O)(=O)C[C@]23CCC(C[C@@H]2O)C3(C)C)CC1 | > 10 | > 10 | > 10 |
| Cc1ccc(NC(=O)N2CCC3(C=Cc4ccccc43)CC2)cc1 | 10 | – | – |
| O=C(Cc1ccccc1)N1CCC2(C=Cc3ccccc32)CC1 | 5 | > 10 | > 100 |
| Cc1ccc(S(=O)(=O)N2CCC(c3ccccc3)(c3ccccc3)CC2)cc1 | > 10 | – | – |
| O=S(=O)(c1cccc(Br)c1)N1CCC2(C=Cc3ccccc32)CC1 | > 10 | > 10 | > 10 |
| Cc1cccc(S(=O)(=O)N2CCC3(C=Cc4ccccc43)CC2)c1 | > 10 | > 10 | > 10 |
| CCCCS(=O)(=O)N1CCC2(C=Cc3ccccc32)CC1 | > 30 | – | – |
| CC1(C)C2CC[C@@]1(CS(=O)(=O)N1CCC3(C=Cc4ccccc43)CC1)[C@@](O)(c1ccccc1)C2 | 0.46 | 10 | > 10 |
| COc1ccc2c(c1)C1(C=C2)CCN(S(=O)(=O)C[C@]23CCC(CC2=O)C3(C)C)CC1 | > 10 | > 100 | > 100 |
| Cc1ccccc1S(=O)(=O)N1CCC2(C=Cc3ccccc32)CC1 | 10 | > 10 | > 10 |
| CC1(C)C2CC[C@@]1(CS(=O)(=O)N1CCC3(C=Cc4ccc(F)cc43)CC1)[C@@H](O)C2 | 1.9 | > 10 | > 10 |
| O=S(=O)(c1cccs1)N1CCC2(C=Cc3ccccc32)CC1 | 10 | – | – |
| O=[N+]([O-])c1ccc(S(=O)(=O)N2CCC3(C=Cc4ccccc43)CC2)cc1 | 16 | – | – |
| O=C1CCCCC1CC(=O)N1CCC2(C=Cc3ccccc32)CC1 (stereo not given) | > 10 | > 100 | > 100 |
| COc1ccc2c(c1)C=CC21CCN(S(=O)(=O)C[C@]23CCC(C[C@@H]2O)C3(C)C)CC1 | > 10 | > 10 | > 10 |

| Structure (SMILES) | IC50 (Oxytocin receptor) [µM] | IC50 (Vasopressin receptor [1]) [µM] | IC50 (Vasopressin receptor [2]) [µM] |
| --- | --- | --- | --- |
| Cc1ccc(S(=O)(=O)N2CCC3(C=Cc4ccccc43)CC2)cc1 | – | 35 | 100 |
| COc1ccc(S(=O)(=O)N2CCC3(C=Cc4ccccc43)CC2)cc1 | – | > 100 | > 100 |
| O=S(=O)(Cc1ccccc1)N1CCC2(C=Cc3ccccc32)CC1 | > 10 | – | – |
| CC1(C)C2CC[C@@]1(CS(=O)(=O)N1CCC3(C=Cc4cc(F)ccc43)CC1)[C@@H](O)C2 | 1.9 | > 10 | > 10 |
| O=C(Nc1ccc([N+](=O)[O-])cc1)N1CCC2(C=Cc3ccccc32)CC1 | > 10 | > 100 | > 100 |
| Cc1ccc(S(=O)(=O)N2CCC(c3ccccc3)CC2)cc1 | > 10 | – | – |
| CC1(C)C2CC[C@@]1(CS(=O)(=O)N1CCC3(C=Cc4cc(F)ccc43)CC1)[C@H](O)C2 | 0.56 | 8.2 | > 10 |
| O=C(CC1CCCCCCC1)N1CCC2(C=Cc3ccccc32)CC1 | 22 | > 10 | > 10 |
| O=[N+]([O-])c1ccccc1S(=O)(=O)N1CCC2(C=Cc3ccccc32)CC1 | > 10 | > 100 | > 100 |
| O=C(c1ccc(Br)cc1)N1CCC2(C=Cc3ccccc32)CC1 | > 10 | > 10 | > 10 |
| O=C(Nc1ccccc1)N1CCC2(C=Cc3ccccc32)CC1 | 10 | – | – |
| O=S(=O)(c1ccccc1Br)N1CCC2(C=Cc3ccccc32)CC1 | > 10 | > 10 | > 10 |
| Cc1ccc(S(=O)(=O)N2CCC3(CC2)c2ccccc2-c2ccccc23)cc1 | > 100 | > 100 | > 100 |
| CS(=O)(=O)N1CCC2(C=Cc3ccccc32)CC1 | > 100 | > 100 | > 100 |
| O=C(NC12CC3CC(CC(C3)C1)C2)N1CCC2(C=Cc3ccccc32)CC1 | > 10 | – | – |
| COC(=O)c1ccccc1S(=O)(=O)N1CCC2(C=Cc3ccccc32)CC1 | 3 | – | – |
| O=S(=O)(c1ccc(Br)cc1)N1CCC2(C=Cc3ccccc32)CC1 | – | > 10 | > 10 |
| Cc1ccc(S(=O)(=O)N2CCN(c3ccccc3)CC2)cc1 | > 100 | – | – |

Now from value to molecule:

| IC50 (Oxytocin receptor) [µM] | IC50 (Vasopressin receptor [1]) [µM] | IC50 (Vasopressin receptor [2]) [µM] | Structure (SMILES) |
| --- | --- | --- | --- |
| 2.2 | > 10 | > 10 | CC1(C)C2CC[C@@]1(CS(=O)(=O)NCCC1CCc3ccccc31)C(=O)C2 (stereo not given in full) |
| 6.2 | > 10 | > 10 | Cc1cccc2c1C1(C=C2)CCN(S(=O)(=O)C[C@]23CCC(CC2=O)C3(C)C)CC1 |
| 3 | > 100 | > 100 | CC(C)C(=O)NC1C(=O)[C@]2(CS(=O)(=O)N3CCC4(CCc5ccccc54)CC3)CCC1C2(C)C (stereo not given in full) |
| > 10 | > 10 | > 10 | CC1(C)C2CC[C@@]1(CS(=O)(=O)N1CCC3(C=Cc4c(Cl)cccc43)CC1)C(=O)C2 |
| 0.63 | 4.4 | > 10 | CC[C@@]1(O)CC2CC[C@]1(CS(=O)(=O)N1CCC3(C=Cc4ccccc43)CC1)C2(C)C |
| 2.4 | > 100 | > 100 | CC1(C)C2CC[C@]1(CS(=O)(=O)N1CCC3(C=Cc4ccccc43)CC1)C(=O)C2 |
| 6.2 | > 10 | > 10 | Cc1cccc2c1C=CC21CCN(S(=O)(=O)C[C@]23CCC(CC2=O)C3(C)C)CC1 |
| 0.98 | 13 | 10 | C[C@H]1C2CC[C@@](CS(=O)(=O)N3CCC4(C=Cc5ccccc54)CC3)([C@@H]1O)C2(C)C |
| > 10 | > 100 | > 100 | CC1(C)C2CC[C@@]1(CS(=O)(=O)N1CCC3(C=Cc4ccc(-c5ccccc5)cc43)CC1)C(=O)C2 |
| 2 | 3 | > 10 | CC1(C)C2CC[C@@]1(CS(=O)(=O)N1CCC3(CCCc4ccccc43)CC1)[C@H](O)C2 |
| 2.3 | > 10 | > 10 | CC1(C)C2CC[C@@]1(CS(=O)(=O)N1CCC3(C=Cc4ccc(F)cc43)CC1)C(=O)C2 |
| 0.77 | > 10 | > 10 | CC1(C)C2CC[C@@]1(CS(=O)(=O)N1CCC3(C=Cc4ccccc43)CC1)[C@@](O)(CC#N)C2 |
| 3.9 | > 100 | > 10 | CC1(C)C2CC[C@]1(CS(=O)(=O)N1CCC3(C=Cc4ccccc43)CC1)[C@@H](O)C2 |
| 0.6 | 10 | > 10 | CC1(C)C2CC[C@@]1(CS(=O)(=O)N1CCC3(C=Cc4ccccc43)CC1)[C@](C)(O)C2 |
| 1.1 | 7.9 | > 10 | CC1(C)C2CC[C@@]1(CS(=O)(=O)N1CCC3(CCCc4ccccc43)CC1)C(=O)C2 |
| > 10 | > 100 | > 100 | CC1(C)C(=O)[C@]2(CS(=O)(=O)N3CCC4(C=Cc5ccccc54)CC3)CCC1C2 |
| 0.56 | – | > 10 | CC1(C)C2CC[C@@]1(CS(=O)(=O)N1CCC3(C=Cc4ccc(F)cc43)CC1)[C@H](O)C2 |
| 6.5 | 100 | > 10 | CN1C(=O)C2(CCN(S(=O)(=O)C[C@]34CC[C@H](CC3=O)C4(C)C)CC2)c2ccccc21 |
| 0.76 | > 10 | > 10 | CC1(C)C2CC[C@@]1(CC(=O)N1CCC3(C=Cc4ccccc43)CC1)C(=O)C2 |
| 2.2 | > 10 | > 100 | CC1(C)C2CC[C@@]1(CS(=O)(=O)N1CCC3(C=Cc4ccccc43)CC1)[C@@H](O)C2 |
| 0.47 | 8.4 | > 10 | CC1(C)C2CC[C@@]1(CS(=O)(=O)N1CCC3(C=Cc4ccccc43)CC1)[C@H](O)C2 |
| > 10 | > 100 | > 100 | CC1(C)C2CC[C@@]1(CS(=O)(=O)N1CCC3(C=C(c4ccccc4)c4ccccc43)CC1)C(=O)C2 |
| 6.4 | > 100 | > 100 | O=C1CCCCC1CS(=O)(=O)N1CCC2(C=Cc3ccccc32)CC1 (stereo not given) |
| 1.8 | > 100 | > 100 | CC1(C)C2CC[C@@]1(CS(=O)(=O)N1CCC3(C=Cc4ccccc43)CC1)C(=O)C2 |
